Measured values reported in ChEMBL document CHEMBL2062523, “Synthesis and evaluation of the quorum sensing inhibitory effect of substituted triazolyldihydrofuranones” (Bioorg Med Chem, 2012).
In brackets after ≈: the same amount, converted by molar mass. Activity calls are given as the source filed them. The rule behind the calls is not given here.

Key:
Format in all cases: functional
Pseudomonas aeruginosa [1] = assay: Antagonist activity at Pseudomonas aeruginosa QSIS2 LasR-mediated quorum sensing co-expressing SacB1 assessed as inhibition of 3-oxo-C12-HSL-induced luminescence at 0.5 mM after 24 hrs by reporter gene assay
[2] = target: T1, Transcriptional activator protein LuxR (Aliivibrio fischeri) (UniProt P12746); assay: Agonist activity at Vibrio fischeri LuxR-mediated quorum sensing expressed in Escherichia coli JB523 assessed as GFP expression at 1 mM after 24 hrs by reporter gene assay
T1 sequence (whole entry): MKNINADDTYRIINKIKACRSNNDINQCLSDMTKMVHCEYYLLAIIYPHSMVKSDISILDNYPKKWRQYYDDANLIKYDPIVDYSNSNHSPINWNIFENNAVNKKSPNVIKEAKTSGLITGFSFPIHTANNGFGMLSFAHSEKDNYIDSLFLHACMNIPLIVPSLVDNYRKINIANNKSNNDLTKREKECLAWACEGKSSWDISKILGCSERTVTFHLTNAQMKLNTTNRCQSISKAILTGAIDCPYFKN
Method in brief: (§1)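 E. coli JB523 (pJBA130, luxR-PluxI–GFP) overnight culture diluted to OD590 0.1 in LB with 0.4% NaCl, tetracycline 100 µg/ml final. Compounds 100–1000 µM added without signal; C6-HSL (5 µM) as positive control, water as negative. 24 h at 30 °C; GFP fluorescence ex 485/em 510 nm. Twelve wells per compound, ≥3 repeats.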

Pseudomonas aeruginosa [3] = assay: Agonist activity at Pseudomonas aeruginosa QSIS2 LasR-mediated quorum sensing co-expressing SacB1 assessed as luminescence at 0.5 mM after 24 hrs by reporter gene assay
Pseudomonas aeruginosa [4] = assay: Antagonist activity at Pseudomonas aeruginosa QSIS2 LasR-mediated quorum sensing co-expressing SacB1 assessed as inhibition of 3-oxo-C12-HSL-induced luminescence at 0.25 mM […] by reporter gene assay
Pseudomonas aeruginosa [5] = assay: Agonist activity at Pseudomonas aeruginosa QSIS2 LasR-mediated quorum sensing co-expressing SacB1 assessed as luminescence at 0.1 mM after 24 hrs by reporter gene assay
Pseudomonas aeruginosa [6] = assay: Agonist activity at Pseudomonas aeruginosa QSIS2 LasR-mediated quorum sensing co-expressing SacB1 assessed as luminescence after 24 hrs by reporter gene assay
[7] = target: T1, Transcriptional activator protein LuxR (Aliivibrio fischeri); assay: Antagonist activity at Vibrio fischeri LuxR-mediated quorum sensing expressed in Escherichia coli JB523 assessed as inhibition of C6-HSL-induced GFP expression at 1 mM after 24 hrs by reporter gene assay
Method in brief: (§2)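 JB523 GFP biosensor in LB/0.4% NaCl at OD590 0.1 with tetracycline 100 µg/ml final; compounds co-added with C6-HSL (5 µM). Plates kept 24 h at 30 °C, then GFP read at 485/510 nm. Each compound tested in twelve wells, assay repeated at least three times.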

Burkholderia cenocepacia = assay: Antibacterial activity against Burkholderia cenocepacia LMG16656 after 20 hrs by broth microdilution assay; details: LMG16656, 20 h
Method in brief: (§3)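 EUCAST broth microdilution in triplicate, inoculum about 5 × 10^5 CFU/ml. Incubated 20 h at 37 °C, then OD590 read. Compounds from 100 mM DMSO stocks, diluted in water.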

Pseudomonas aeruginosa [8] = assay: Antagonist activity at Pseudomonas aeruginosa QSIS2 LasR-mediated quorum sensing co-expressing SacB1 assessed as inhibition of 3-oxo-C12-HSL-induced luminescence at 1 mM […] by reporter gene assay
Pseudomonas aeruginosa [9] = assay: Antagonist activity at Pseudomonas aeruginosa QSIS2 LasR-mediated quorum sensing co-expressing SacB1 assessed as inhibition of 3-oxo-C12-HSL-induced luminescence at 0.1 mM after 24 hrs by reporter gene assay
Pseudomonas aeruginosa [10] = assay: Antibacterial activity against Pseudomonas aeruginosa QSIS2 after 20 hrs by broth microdilution assay; details: QSIS2, 20 h; method in brief: as §3
[11] = target: T1, Transcriptional activator protein LuxR (Aliivibrio fischeri); assay: Antagonist activity at Vibrio fischeri LuxR expressed in Escherichia coli JB523 assessed as inhibition of C6-HSL-induced GFP expression at 0.5 mM after 24 hrs by reporter gene assay; method in brief: as §2
[12] = target: T1, Transcriptional activator protein LuxR (Aliivibrio fischeri); assay: Antagonist activity at Vibrio fischeri LuxR-mediated quorum sensing expressed in Escherichia coli JB523 assessed as inhibition of C6-HSL-induced GFP expression at 0.1 mM after 24 hrs by reporter gene assay; method in brief: as §2
Pseudomonas aeruginosa [13] = assay: Agonist activity at Pseudomonas aeruginosa QSIS2 LasR-mediated quorum sensing co-expressing SacB1 assessed as luminescence at 0.25 mM after 24 hrs by reporter gene assay
Pseudomonas aeruginosa [14] = assay: Agonist activity at Pseudomonas aeruginosa QSIS2 LasR-mediated quorum sensing coexpressing SacB1 assessed as […] by reporter gene assay
Pseudomonas aeruginosa [15] = assay: Antibacterial activity against Pseudomonas aeruginosa PAO1 after 20 hrs by broth microdilution assay; details: PAO1, 20 h; method in brief: as §3
[16] = target: T1, Transcriptional activator protein LuxR (Aliivibrio fischeri); assay: Antagonist activity at Vibrio fischeri LuxR-mediated quorum sensing expressed in Escherichia coli JB523 assessed as inhibition of C6-HSL-induced GFP expression after 24 hrs by reporter gene assay; method in brief: as §2
Escherichia coli = assay: Antibacterial activity against Escherichia coli JB523 after 20 hrs by broth microdilution assay; details: JB523, 20 h; method in brief: as §3
[17] = target: T1, Transcriptional activator protein LuxR (Aliivibrio fischeri); assay: Agonist activity at Vibrio fischeri LuxR-mediated quorum sensing expressed in Escherichia coli JB523 assessed as GFP expression at 0.25 mM after 24 hrs by reporter gene assay; method in brief: as §1
[18] = target: T1, Transcriptional activator protein LuxR (Aliivibrio fischeri); assay: Agonist activity at Vibrio fischeri LuxR-mediated quorum sensing expressed in Escherichia coli JB523 assessed as GFP expression at 0.1 mM after 24 hrs by reporter gene assay; method in brief: as §1
[19] = target: T1, Transcriptional activator protein LuxR (Aliivibrio fischeri); assay: Agonist activity at Vibrio fischeri LuxR-mediated quorum sensing expressed in Escherichia coli JB523 assessed as GFP expression at 0.5 mM after 24 hrs by reporter gene assay; method in brief: as §1

| SMILES | inhibition (Pseudomonas aeruginosa [1]) | Activity [2] | Activity (Pseudomonas aeruginosa [3]) | inhibition (Pseudomonas aeruginosa [4]) | Activity (Pseudomonas aeruginosa [5]) | inhibition [7] [%] | MIC (Burkholderia cenocepacia) [mM] | inhibition (Pseudomonas aeruginosa [8]) | inhibition (Pseudomonas aeruginosa [9]) | MIC (Pseudomonas aeruginosa [10]) [mM] | inhibition [11] [%] | inhibition [12] | Activity (Pseudomonas aeruginosa [13]) | Activity (Pseudomonas aeruginosa [14]) | MIC (Pseudomonas aeruginosa [15]) [mM] | inhibition [16] | MIC (Escherichia coli) [mM] | Activity [17] | Activity [18] | Activity [19] | also measured |
| --- | --- | --- | --- | --- | --- | --- | --- | --- | --- | --- | --- | --- | --- | --- | --- | --- | --- | --- | --- | --- | --- |
| CCCCCCCCCCc1cn(C2CCOC2=O)nn1 (stereo not drawn) | 15% | inactive | 38% | 8.1% | 32.1% | 31.9 | 2.5 (≈ 734 µg/mL) | 21.9% | 7% | 2.5 (≈ 734 µg/mL) | 28 | 12.4% | 31.4% | 57.2% | 2.5 (≈ 734 µg/mL) | Dose-dependent effect | 2.5 (≈ 734 µg/mL) | inactive | inactive | inactive | Activity (Pseudomonas aeruginosa [6]): Dose-dependent effect |
| CCCCCCc1cn(C2CCOC2=O)nn1 (stereo not drawn) | inactive | 32.7% | inactive | inactive | inactive | 34.3 | 5 (≈ 1190 µg/mL) | inactive | inactive | 5 (≈ 1190 µg/mL) | 23.2 | 11.6% | inactive | inactive | 5 (≈ 1190 µg/mL) | Dose-dependent effect | 5 (≈ 1190 µg/mL) | 10% | inactive | 17.5% |  |
| CCCCCCCc1cn(C2CCOC2=O)nn1 (stereo not drawn) | inactive | 17.6% | inactive | inactive | inactive | 39 | 5 (≈ 1260 µg/mL) | inactive | inactive | 5 (≈ 1260 µg/mL) | 34.6 | 13.7% | inactive | inactive | 5 (≈ 1260 µg/mL) | Dose-dependent effect | 5 (≈ 1260 µg/mL) | 8% | inactive | 12.2% |  |
| CCCCCc1cn(C2CCOC2=O)nn1 (stereo not drawn) | inactive | 25.9% | inactive | inactive | inactive | 35.1 | 5 (≈ 1120 µg/mL) | inactive | inactive | 5 (≈ 1120 µg/mL) | 27.5 | 9% | inactive | inactive | 5 (≈ 1120 µg/mL) | Dose-dependent effect | 5 (≈ 1120 µg/mL) | 5.7% | inactive | 16.3% |  |
| CCCCc1cn(C2CCOC2=O)nn1 (stereo not drawn) | inactive | 17.3% | inactive | inactive | inactive | 27.9 | 5 (≈ 1050 µg/mL) | inactive | inactive | 5 (≈ 1050 µg/mL) | 22.5 | 12.7% | inactive | inactive | 5 (≈ 1050 µg/mL) | Dose-dependent effect | 5 (≈ 1050 µg/mL) | inactive | inactive | 11.6% |  |
| O=C1OCCC1n1cc(-c2ccccc2)nn1 (stereo not drawn) | inactive | 12.8% | 14.4% | inactive | inactive | 26.9 | 5 (≈ 1150 µg/mL) | inactive | inactive | 5 (≈ 1150 µg/mL) | 24.5 | inactive | inactive | 22.2% | 5 (≈ 1150 µg/mL) | Dose-dependent effect | 10 (≈ 2290 µg/mL) | inactive | inactive | inactive | Activity (Pseudomonas aeruginosa [6]): Dose-dependent effect |
| O=C1OCCC1n1cc(Cc2ccccc2)nn1 (stereo not drawn) | inactive | inactive | 39.7% | inactive | 19.1% | 34.4 | 5 (≈ 1220 µg/mL) | 49.9% | inactive | 5 (≈ 1220 µg/mL) | 29.6 | 6.3% | 31.1% | 67.5% | 5 (≈ 1220 µg/mL) | Dose-dependent effect | 5 (≈ 1220 µg/mL) | inactive | inactive | inactive | Activity (Pseudomonas aeruginosa [6]): Dose-dependent effect |
